# F508del corr: correctors of CFTR F508del function in bronchial epithelial cells; CFBE cells, YFP halide quenching; stimulated with forskolin plus potentiator P3; % fluorescence drop versus neutral controls; activity (quench increase), % at 7.58 µM; actives 0.36% (n = 350,000); AID 720511;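 active means mean added fluorescence quench of at least 8% versus neutral control, with both replicates also reaching 8%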;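 further: cells transiently co-express mutant CFTR-F508del with the halide-sensitive YFP; corrector assay measuring rescue of mutant channel to the surface after 24 h compound exposure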
# Scp1 inh: inhibitors of human Scp-1 phosphatase; Q9GZU7; Recombinant Scp1, phosphopeptide, malachite green phosphate absorbance; inhibition, % at 20 µM; actives 0.88% (n = 340,000); AID 493091;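 active means inhibition above about 50% at 20 µM, limit read from the data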;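 further: plate controls were DMSO wells with enzyme for no effect and wells lacking enzyme for full effect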
#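 Incubation: 45 min enzyme reaction at room temperature / System: truncated SCP-1 phosphatase (76-261aa) / Reagent: Phospho 17-mer peptide substrate / Buffer or medium: Acidic Tris acetate buffer with magnesium and detergent / Signal: absorbance at 630 nm / Doses: one concentration, 20 µM, with 1.0% DMSO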
# SUMO1-SIM PPI: alters human SUMO1 binding to SIM partners. P63165. SUMO1 binding to a labelled peptide, TR-FRET, 1 h. inhibition, % at 20 µM. actives 0.33% (n = 360,000). AID 602429; in the data active means inhibition above about 37%
# Target sequence (P63165 whole entry, looked up): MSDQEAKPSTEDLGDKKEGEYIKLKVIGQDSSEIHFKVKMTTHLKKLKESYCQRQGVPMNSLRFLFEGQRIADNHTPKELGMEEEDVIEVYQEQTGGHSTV
# STEP block: STEP (human) phosphatase inhibition | inhibition, % at 20 µM | recombinant STEP, OMFP fluorogenic substrate, fluorescence | actives 0.25% (n = 360,000) | AID 588621;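 active means inhibition at 20 µM, scaled per plate between control wells, above about 37%, limit read from the data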;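 further: 0% = DMSO with enzyme and substrate and 100% = substrate only without enzyme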
# Target sequence (P54829 whole entry, looked up): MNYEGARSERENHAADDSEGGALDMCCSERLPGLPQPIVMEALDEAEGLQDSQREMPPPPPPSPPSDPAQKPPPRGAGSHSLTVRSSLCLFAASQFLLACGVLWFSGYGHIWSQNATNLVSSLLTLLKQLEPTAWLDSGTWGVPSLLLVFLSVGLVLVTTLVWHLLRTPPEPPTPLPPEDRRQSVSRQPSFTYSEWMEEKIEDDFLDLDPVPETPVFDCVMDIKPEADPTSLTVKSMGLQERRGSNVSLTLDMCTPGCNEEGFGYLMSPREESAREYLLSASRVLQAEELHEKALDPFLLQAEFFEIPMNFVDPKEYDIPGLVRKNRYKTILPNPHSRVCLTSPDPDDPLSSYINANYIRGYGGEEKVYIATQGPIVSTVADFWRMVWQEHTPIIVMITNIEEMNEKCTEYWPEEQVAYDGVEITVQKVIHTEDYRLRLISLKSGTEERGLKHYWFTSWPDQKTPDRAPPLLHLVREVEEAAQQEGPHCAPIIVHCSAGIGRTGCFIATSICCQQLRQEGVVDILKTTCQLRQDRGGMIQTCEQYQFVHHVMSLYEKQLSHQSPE
#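 Also added – OMFP at 25 µM · Test system – STEP tyrosine phosphatase · Technique – FITC-channel fluorescence of OMFP product · Schedule – 20 min at room temperature, dark · Evaluation – control-normalized % inhibition with plate pattern correction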
# DNMT1 inh: DNMT1 (human) enzyme inhibition. actives 0.83% (n = 360,000). inhibition (reported as % activation of signal), % at 10 µM. AID 588458. P26358. DNMT1 molecular beacon, Hinp1I cleavage, fluorescence; in the data active means inhibition above about 50%
# LMPTP inh: blocks human LMPTP phosphatase | P24666 | recombinant LMPTP-A, OMFP fluorogenic substrate, fluorescence intensity | inhibition, % at 20 µM | actives 0.22% (n = 360,000);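 active means compounds that cut the enzyme signal by at least half of the control window in the single-dose screen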;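 further: plate controls were DMSO wells with enzyme plus substrate for no effect and substrate without enzyme for full effect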
#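 Test system – LMPTP-A enzyme · Amount – LMPTP-A at 0.625 nM final in the reaction · Buffer or medium – Bis-Tris pH 6.0, DTT, detergent · Reagent – OMFP 400 µM · Doses – single 20 µM dose · Schedule – reaction 50 min, room temperature, dark · Detection – fluorescence intensity of OMFP turnover product · Evaluation – percent inhibition versus substrate-only and uninhibited controls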
# Starred values were filed as active, the others as inactive; · = no result given. In the library only some 1.6% were active in any assay of this set; here they are far more common.
SMILES,F508del corr,Scp1 inh,SUMO1-SIM PPI,STEP block,DNMT1 inh,LMPTP inh
CCOc1ccc2c(ccc(/C=C/c3cc(C)c4cccnc4c3O)[n+]2C)c1,·,52*,-67,9,-21,76*
COCC(=O)Nc1ccc2c(c1)OC[C@H](C)N(Cc1ccccc1)C[C@@H](C)[C@H](OC)CN(C)C2=O,1,·,·,·,·,·
CCCNC(=O)N(C)C[C@H]1Oc2cc(C#CCN(C)C)ccc2S(=O)(=O)N([C@H](C)CO)C[C@H]1C,-1,·,·,·,·,·
COC(=O)CCC(=O)OC1(C)C(=O)C2=CN(Cc3ccc(OC)cc3)C(c3ccc(OC)cc3)=CC2=C(Br)C1=O (stereo unspecified),-3,-8,-15,6,-8,4
CCS(=O)(=O)N1CC(=O)N2[C@H](CO)[C@@H](c3ccc(C#CCC(C)C)cc3)[C@@H]2C1,11*,·,·,·,·,·
CSc1nc(C)c2c(n1)N(c1ccc(C(C)C)cc1)CC2,·,3,56*,4,-4,3
Cc1ccc(S(=O)(=O)N(CC(=O)N/N=C/c2ccco2)Cc2ccccc2)cc1,·,-6,2,3,-5,0
CCC(COC)Oc1cc(NCc2ccccc2)c2ncn(C(C)C)c2c1 (stereo unspecified),6,-5,-1,-1,54*,3
C[C@@H]1CN([C@H](C)CO)C(=O)c2cc(NS(=O)(=O)c3ccc(F)cc3)ccc2O[C@@H](C)CCCCO[C@H]1CN(C)C(=O)C1CCCCC1,-3,·,·,·,·,·
COC(=O)c1cc2c(n1S(=O)(=O)c1ccc(C)cc1)C(=O)C(=O)c1[nH]cc(C(=O)OCc3ccccc3)c1-2,·,-3,-4,1,82*,0
CCC(=O)N1CC2(C1)[C@@H](c1ccccc1)[C@@H](CO)N2C(=O)NC(C)C,-2,·,·,·,·,·
O=C(COC(=O)COc1ccccc1F)NCCc1ccc(F)cc1,9.1*,-4,-2,0,-4,0
N#CC(C#N)=C(N)/C(C#N)=C/c1cc(O)c(O)c(O)c1,2,-1,-20,2,-2,51*
COC(=O)c1ccc(C(=O)Nc2ccc(N)cc2N)cc1,·,-9,47*,1,-18,6
Nc1cccc2nc3ccccc3cc12,·,-6,-24,-1,69*,13
O=C(CCN1C(=O)/C(=C/c2ccccc2Cl)SC1=S)NC1C=CS(=O)(=O)C1 (stereo unspecified),0,-11,1,4,54*,8
COc1ccccc1OCCNC(=O)CCNC(=O)c1ccccc1OC,24*,-11,-1,1,-1,-10
C#CCOCCOCCOCCNc1nc(N2CCN(C(=O)[C@H]([C@@H](C)CC)n3cc(CCCCN)nn3)CC2)nc(N2CCN(C(=O)[C@H](CCCCN)n3cc(CCCC)nn3)CC2)n1,0,-2,-24,-2,2,-4
COc1ccc(-c2ccccc2[C@H]2[C@@H](C#N)N(C(=O)C3CCCCC3)[C@H]2CO)cc1,1,·,·,·,·,·
CC(C)(C)C1COc2ccccc2N1C(=O)c1cccc(Cl)c1 (stereo unspecified),9.5*,-12,2,1,2,1
CCn1c2ccccc2c2cc(NC(=O)c3ccc(=O)oc3)ccc21,-2,0,-4,8,-2,5
CCCN(C)C[C@H]1Oc2ncc(C#CC3CC3)cc2C(=O)N([C@H](C)CO)C[C@@H]1C,1,·,·,·,·,·
COc1ccc(C2c3ccc4ccccc4c3Oc3ncn(CCCO)c(=N)c32)cc1OC (stereo unspecified),15*,-1,-8,3,-10,1
CC(C)C[C@@H](CNCC(=O)[C@H](CC(=O)O)NC(=O)c1[nH]cnc1C(=O)N[C@H](CN)CC(C)C)NC(=O)c1nc[nH]c1C(=O)N[C@@H](Cc1ccccc1)C(=O)O,-1,-2,48*,-1,7,-2
O=C(/C=C/c1ccc([N+](=O)[O-])cc1)Oc1ccc(/C=N/NC(=O)c2ccncc2)cc1,2,-7,47*,2,5,47
SMILES,F508del corr,Scp1 inh,SUMO1-SIM PPI,STEP block,DNMT1 inh,LMPTP inh
O=C(Nc1ccc(O)cc1)c1ccc2c(c1)C(=O)N(Cc1ccco1)C2=O,·,0,-2,3,15,0
O=C1C=C(N2CCOCC2)c2ccccc2C1=O,-8,0,40*,1,82*,11
CCc1ccc2[nH]c3nc(N/N=C/c4ccc(O)cc4O)nnc3c2c1,6,-3,11,1,62*,1
CC(C)NC(=O)c1cc2c(-c3ccc(Cl)cc3)nn(C)c2s1,-3,-15,-1,2,5,0
COc1ccc(S(=O)(=O)Nc2ccc3c(c2)C(=O)N([C@@H](C)CO)C[C@H](C)[C@@H](CN(C)Cc2ccccc2)OCCCC[C@@H](C)O3)cc1,-1,·,·,·,·,·
COC(=O)C1CC23C=CCN4CCC5(c6ccccc6NC15C2C)C43 (stereo unspecified),10*,-7,3,-1,1,0
COc1ccc2c3c(n(C)c2c1)[C@H](CO)N(C(=O)C1CC1)CC31CCN(C(=O)C2CCOCC2)CC1,-1,·,·,·,·,·
Cc1ccc(-c2nc(N)s[n+]2-c2ccccc2)cc1,-1,88*,3,0,1,1
C[C@@H]1CN([C@H](C)CO)C(=O)Cc2cc(NS(=O)(=O)c3cccs3)ccc2O[C@H]1CN(C)C(=O)Nc1cccc2ccccc12,-1,·,·,·,·,·
COc1ccc(S(=O)(=O)N2CC[C@@H]3[C@@H](CO)Nc4ccc(C5=CCCCC5)cc4[C@@H]32)cc1,9.0*,·,·,·,·,·
CCN(CC)CCCNc1nc2ccccc2c2nc(-c3ccncc3)nn12,15*,4,9,0,40,0
COc1ccc(C2=CC3=C(Br)C(=O)C(C)(O)C(=O)C3=CO2)cc1 (stereo unspecified),·,0,52*,-1,7,-2
Cc1cc(NCCCCCCCNc2cc(C)nc3cc([N+](=O)[O-])ccc23)c2ccc([N+](=O)[O-])cc2n1,-4,32,129*,18,40,91*
Cn1c(=O)n(C)c2cc(/C=N/NC(=O)c3cc4cc(Br)ccc4o3)ccc21,·,26,60*,9,-10,0
COc1ccccc1/C=C1\SC(=S)N(CCC(=O)Nc2ccc(C(=O)O)c(O)c2)C1=O,1,-11,4,6,-18,12
Cc1ccc(C(=O)NC(=S)NNC(=O)c2ccccc2O)cc1,9.7*,-9,-2,2,-2,0
Cc1nn2cc(-c3cccc(Cl)c3)cnc2c1Cl,1,-6,-9,4,3,1
Cc1ccccc1-c1ccc([C@@H]2[C@@H](CO)N3C(=O)CN(C(=O)Cc4ccccn4)C[C@@H]23)cc1,0,·,·,·,·,·
COc1cccc(-c2cc(C(=O)Nc3cccnc3Cl)no2)c1,-2,1,1,-1,3,4
CCn1cc(C(=O)O)c(=O)c2cc(F)c(N3CCN(C(=S)NC(=O)c4ccccc4)CC3)cc21,6,-16,8,0,-3,66*
CCCC(C(=O)NCc1ccc(OC)cc1)N(Cc1ccco1)C(=O)c1snc(C(N)=O)c1N (stereo unspecified),·,-11,51*,2,-3,-1

# Screening results deposited in PubChem by several laboratories.
